The text below walks through data of ChEMBL document CHEMBL4145477, “Inhibitor of the human telomerase reverse trancriptase (hTERT) gene promoter induces cell apoptosis via a mitochondrial-dependent pathway” (Eur J Med Chem, 2018).

SMILES strings stand for the structures. The source made the active and inactive calls.

Series [1] can be described thus: (§1) Inhibition of human TERT promoter activity expressed in human HeLa cells after 24 hrs by luciferase reporter gene assay. Type of series: cell-based. The procedure, abridged: (§2)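 HeLa cells co-transfected with hTERT promoter–luciferase (P-3996) or pGL2 vector plus pCMV-β-gal. Replated at 5×10^3/well, then treated 24 h in DMEM with 3% FBS at 1–16 µM. Luciferase normalized to β-galactosidase and expressed as fold of 0.1% DMSO control. Three repeats.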

In series [2] the test system is HeLa. The description is as §1. In kind it is cell-based. The procedure, abridged: as §2
The subject of series [3] is HeLa. Briefly: Antiproliferative activity against human HeLa cells at 5 uM by MTT assay. Type of series: functional, cell-based. Particulars: TDE = time-dependent effect. The procedure, abridged:
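HeLa cells seeded 5,000/well in triplicate, exposed to 5 µM for 24 or 48 h. MTT added at 0.5 mg/ml final for 4 h at 37 °C in the dark. Formazan dissolved in DMSO and read at 570 nm. Three independent experiments.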

Another series relates to L02. Briefly: Antiproliferative activity against human LO2 cells at 1 to 16 uM after 48 hrs by MTT assay. In kind it is cell-based. Particulars: l02, 48 h. The procedure, abridged:
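L02 cells given 1, 2, 4, 8 and 16 µM for 48 h. Seeded 5,000/well in triplicate. MTT 0.5 mg/ml final, 4 h at 37 °C in the dark, DMSO solubilization, absorbance at 570 nm. Three independent experiments. IC50 from probit regression of relative absorbance.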

The subject of series [4] is HeLa. Briefly: Inhibition of TERT promoter activity in human HeLa cells assessed as decrease in relative length of telomeres treated up to 22 generations by Q-PCR analysis. In kind it is cell-based. In outline: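 HeLa cells cultured with compound or DMSO for 22 generations. Telomere length measured by qPCR as telomere/36B4 single-copy gene (T/S) ratio relative to a reference DNA. Samples run in duplicate, threshold 0.5.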

The test system of series [5] is HeLa. Briefly: Inhibition of colony formation in human HeLa cells at 5 uM after 3 weeks. Type of series: functional, cell-based. In outline:
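HeLa cells treated with 5 µM and grown 3 weeks. Colonies photographed and colony-formation efficiency quantified.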

The subject of series [6] is HeLa. Briefly: Induction of apoptosis in human HeLa cells assessed as chromatin condensation at 5 uM after 48 hrs by DAPI staining-based fluorescence microscopic analysis. Type of series: functional, cell-based. In outline: (§3)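 Cells fixed in 5% paraformaldehyde and permeabilized with 0.1% Triton X-100 in PBS. Stained 10 min with DAPI (1 µg/mL) and examined by fluorescence microscopy. Nuclei with chromatin condensation and fragmentation scored apoptotic.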

Series [7] concerns HeLa. Briefly: Induction of apoptosis in human HeLa cells assessed as cell shrinkage at 5 uM after 48 hrs by DAPI staining-based fluorescence microscopic analysis. Type of series: functional. The procedure, abridged:
as §3

Series [8] concerns HeLa. Briefly: Induction of apoptosis in human HeLa cells assessed as increase in cleaved caspase-3 levels at 5 uM after 24 hrs by Western blot analysis. Type of series: functional, cell-based. The procedure, abridged:
(§4)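 Treated cells lysed in ice-cold Tris-HCl pH 7.5/NaCl/NP-40 buffer with protease inhibitors. Equal protein separated by SDS-PAGE and transferred to nitrocellulose. Blocked in 5% milk in PBST, primary antibodies overnight at 4 °C, secondary 1 h at room temperature, infrared imaging. β-actin probed alongside.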

For series [9], the system named is HeLa. Briefly: Induction of apoptosis in human HeLa cells assessed as increase in cleaved caspase-9 levels at 5 uM after 24 hrs by Western blot analysis. In kind it is functional, cell-based. The procedure, abridged:
as §4

The test system of series [10] is HeLa. Briefly: Induction of apoptosis in human HeLa cells assessed as decrease in Bcl-2 levels at 5 uM after 24 hrs by Western blot analysis. In kind it is functional, cell-based. The procedure, abridged:
as §4

Series [11] has as its system HeLa. Briefly: Induction of apoptosis in human HeLa cells assessed as increase in Bax levels at 5 uM after 24 hrs by Western blot analysis. In kind it is functional, cell-based. In outline:
as §4

In series [12] the test system is HeLa. Briefly: Induction of apoptosis in human HeLa cells assessed as viable cells at 5 uM after 48 hrs by Annexin V-FITC/propidium iodide staining-based flow cytometric analysis (reference value: 74%). In kind it is functional. Particulars: read-out: Activity.
Series [13] concerns HeLa. Briefly: Induction of apoptosis in human HeLa cells assessed as early apoptotic cells at 5 uM after 48 hrs by Annexin V-FITC/propidium iodide staining-based flow cytometric analysis (reference value: 9.5%). Type of series: functional.
For series [14], the system named is HeLa. Briefly: Induction of apoptosis in human HeLa cells assessed as late apoptotic cells at 5 uM after 48 hrs by Annexin V-FITC/propidium iodide staining-based flow cytometric analysis (reference value: 15%). Type of series: functional.
Series [15] relates to HeLa. Briefly: Induction of apoptosis in human HeLa cells assessed as necrotic cells at 5 uM after 48 hrs by Annexin V-FITC/propidium iodide staining-based flow cytometric analysis (reference value: 1.5%). In kind it is functional.

As for `COc1ccc(-c2cccc3c2/C(=N/O)C(=O)N3Cc2ccc(Cl)cc2)cc1`, in series [1], a half-maximal effect (EC50) was put at 12 µM.

For `O=C1/C(=N\O)c2c(Cl)cccc2N1Cc1ccc(Cl)cc1`, in series [1], the EC50 was 13 µM.

Compound `O=C1/C(=N\O)c2c(I)cccc2N1Cc1ccc(Cl)cc1` registered an EC50 in [1] of 14 µM. Moreover, the inhibition entry in the series on HeLa [2] was “Dose-dependent effect”.

Regarding `O=C1/C(=N\O)c2c(Br)cccc2N1Cc1ccc(Cl)cc1`, a half-maximal response in series [1] (EC50) required 6 µM.

Regarding `O=C1/C(=N\O)c2c(-c3ccc(C(F)(F)F)cc3)cccc2N1Cc1ccc(Cl)cc1`, the Activity result in the series with HeLa [3] was “Tde”; in the series on L02 it was “Non-Toxic”; in the series with HeLa [13], 30.6%; in the series with HeLa [14], 29.1%; in the series with HeLa [15], 2.2%. Further, the EC50 in series [1] amounted to 5 µM. The inhibition result in the series with HeLa [4] and in the series on HeLa [5] was “Active” in each case. The outcome in the series with HeLa [6], with HeLa [7], in the series with HeLa [8], with HeLa [9], in the series on HeLa [10] and in the series with HeLa [11] was Active. Further, in the series on HeLa [12], the viability at 5 µM was found to be 38%.
